Series [1] has as its system Biomphalaria glabrata. Put plainly: Molluscicidal activity against Biomphalaria glabrata assessed as mortality after 24 hrs. It is filed as functional. The method, boiled down:
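Test organism: the snail Biomphalaria glabrata. Pure compound was made up as a 20 mg/mL stock in EtOH, and an aliquot of this stock was diluted with distilled water to give the snail exposure solution. Snails were scored for death, and LC50 values were reported.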

The test system of series [2] is NCI-H460. Put plainly: Cytotoxicity against human H460 cells up to 100 uM. Type of series: cell-based.
A short description of series [3]: Cytotoxicity against mouse Neuro2a cells up to 100 uM. Type of series: cell-based. To be noted: n2a.
The subject of series [4] is Staphylococcus aureus. Kind of series: Antibacterial activity against methicillin-resistant Staphylococcus aureus. Type of series: functional, organism-based.
In series [5] the test system is Candida albicans. Kind of series: Antifungal activity against Candida albicans. Type of series: functional, organism-based.

Activity calls are given as the source filed them. The calls are words filed in the database; no cut-off is given here.

Consider `COC(/C=C/CO)=C/C(=O)N1C(=O)C=C[C@@H]1C` [PALMYRROLINONE], for which the LC50 in series [1] came to 6 µM. Besides, the Activity entry in series [2] and in series [3] was “Non-toxic” each time. Besides, the outcome in series [4] and in series [5] was inactive.
For the molecule `COC1=CC(=O)S[C@@H](CO)C1` [THIOPALMYRONE], the LC50 in series [1] came to 8.3 µM. In addition, the Activity entry in series [2] and in series [3] was “Non-toxic” throughout. The outcome in series [4] and in series [5] was inactive.

In general, LC50 refers to the concentration lethal to half of the exposed cells or organisms.

Source of the values: ChEMBL document CHEMBL1781943, “Molluscicidal metabolites from an assemblage of Palmyra Atoll cyanobacteria” (J Nat Prod, 2011).
